Data from ChEMBL document CHEMBL3102721, “Napyradiomycin derivatives, produced by a marine-derived actinomycete, illustrate cytotoxicity by induction of apoptosis” (J Nat Prod, 2014).
pIC50: −log10 of the molar value. Active and inactive are the calls of the source. No cut-off for these calls is given here.

Columns and labels:
HCT-116 [1] = assay: Antiproliferative activity against human HCT116 cells assessed as cell viability after 72 hrs by MTS assay; format: functional, cell-based; details: HCT-116, 72 h
In short: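 HCT-116 cells plated, left overnight at 37 °C in 5% CO2/air, then given compound from 10 mg/mL DMSO stock at 100 μM top concentration with serial dilution. After 72 h, MTS/PMS added for 3 h and formazan read at 490 nm. IC50 with 95% CI calculated from viability. Etoposide positive control, DMSO negative control.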

HCT-116 [2] = assay: Induction of apoptosis in human HCT116 cells at 1 to 16 uM after 24 hrs by Yo-Pro-1/PI staining-based FACS flow cytometric analysis; format: functional, cell-based
In short: (§1)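 HCT116 cells were grown in McCoy's medium with 10% FBS at 37 °C, 5% CO2, to 50% confluence, then treated for 24 h. They were trypsinized, washed in cold PBS and brought to ~1×10^6 cells/mL. Staining was 30 min on ice with 0.1 μM Yo-Pro-1 (apoptotic) and 3 μg/mL PI (necrotic), final concentrations. Flow cytometry used 488 nm excitation. Gates were set with DMSO and 10 μM camptothecin (24 h) controls, excluding debris.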

HCT-116 [3] = assay: Induction of cell death in human HCT116 cells at 1 to 16 uM after 24 hrs by Yo-Pro-1/PI staining-based FACS flow cytometric analysis; format: functional; in short: as §1
HCT-116 [4] = assay: Induction of apoptosis in human HCT116 cells after 24 hrs by Yo-Pro-1/PI staining-based FACS flow cytometric analysis; format: functional, cell-based; in short: as §1
HCT-116 [5] = assay: Induction of apoptosis in human HCT116 cells at 4 uM after 24 hrs by Yo-Pro-1/PI staining-based FACS flow cytometric analysis; format: functional, cell-based; in short: as §1
HCT-116 [6] = assay: Induction of cell death in human HCT116 cells at 32 uM after 24 hrs by Yo-Pro-1/PI staining-based FACS flow cytometric analysis; format: functional; in short: as §1

Structure (SMILES)	pIC50 (HCT-116 [1])	other results
Cc1c(O)cc2c(c1O)C(=O)[C@@]1(Cl)C[C@@H](Br)C(C)(C)O[C@@]1(C[C@H]1C(C)(C)[C@H]3CC[C@]1(C)O3)C2=O	< 4.00	
Cc1c(O)cc2c(c1O)C(=O)[C@@]1(Cl)C[C@@H](Cl)C(C)(C)O[C@@]1(C[C@H]1C(C)(C)[C@@H](Cl)CC[C@]1(C)O)C2=O	4.82	Activity (HCT-116 [2]): Active; Activity (HCT-116 [3]): Active; Activity (HCT-116 [4]): Dose-dependent effect
C=C1CC[C@H](Cl)C(C)(C)[C@@H]1C[C@@]12OC(C)(C)[C@H](Cl)C[C@]1(Cl)C(=O)c1c(cc(O)c(C)c1O)C2=O	5.52	Activity (HCT-116 [5]): Active; Activity (HCT-116 [4]): Dose-dependent effect
Cc1c(O)cc2c(c1O)C(=O)C1=C[C@@H](Cl)C(C)(C)O[C@@]1(C[C@H]1C(C)(C)[C@@H](Cl)CC[C@]1(C)O)C2=O	< 4.00	
COc1cc([C@@H]2c3cc4c(cc3[C@@H](O[C@@H]3O[C@@H]5CO[C@@H](C)O[C@H]5[C@H](O)[C@H]3O)[C@H]3COC(=O)[C@H]23)OCO4)cc(OC)c1O [ETOPOSIDE]	6.00	
Cc1c(O)cc2c(c1O)C(=O)[C@H]1C[C@@H](Br)C(C)(C)O[C@@]1(C[C@H]1C(C)(C)[C@@H](Br)CC[C@]1(C)O)C2=O	4.31	
C=C1CC[C@H](Br)C(C)(C)[C@@H]1C[C@@]12OC(C)(C)[C@H](Cl)C[C@]1(Cl)C(=O)c1c(O)cc(O)cc1C2=O	5.52	
CC1=C(O)C2=C(C(=O)[C@]3(C[C@H]4C(C)(C)[C@@H](Cl)CC[C@]4(C)O)OC(C)(C)[C@H](Cl)C[C@]3(Cl)C2=O)C(=[N+]=[N-])C1=O	> 6.00	
Cc1c(O)cc2c(c1O)C(=O)C1C[C@@H](Cl)C(C)(C)O[C@@]1(C[C@H]1C(C)(C)[C@@H](Cl)CC[C@]1(C)O)C2=O (stereo partly drawn)	< 4.00	
CC1(C)O[C@@]2(C[C@H]3C(C)(C)[C@@H](Cl)CC[C@]3(C)O)C(=O)c3cc(O)cc(O)c3C(=O)[C@@]2(Cl)C[C@H]1Cl	5.00	
CC(C)=CCC/C(C)=C/C[C@@]12OC(C)(C)[C@H](Br)C[C@]1(Cl)C(=O)c1c(cc(O)c(C)c1O)C2=O	5.22	
C=C1CC[C@H](Cl)C(C)(C)[C@@H]1C[C@@]12OC(C)(C)[C@H](Cl)C[C@]1(Cl)C(=O)c1c(O)cc(O)cc1C2=O	5.70	
Cc1c(O)cc2c(c1O)C(=O)[C@@]1(Cl)C[C@@H](Cl)C(C)(C)O[C@@]1(C[C@H]1C(C)(C)[C@H]3CC[C@]1(C)O3)C2=O	4.77	Activity (HCT-116 [5]): Active; Activity (HCT-116 [4]): Dose-dependent effect
C=C1CC[C@H](Cl)C(C)(C)[C@@H]1C[C@@]12OC(C)(C)[C@H](Cl)C[C@]1(Cl)C(=O)C1=C(C2=O)C(=[N+]=[N-])C(=O)C(C)=C1O	> 6.00	Activity (HCT-116 [4]): Dose-dependent effect; Activity (HCT-116 [6]): Active
